Reference: ChEMBL document CHEMBL4261538, “Synthesis and molecular docking studies of xanthone attached amino acids as potential antimicrobial and anti-inflammatory agents” (Medchemcomm, 2017)

Legend:
[1] = test system: Klebsiella pneumoniae; experiment: Antibacterial activity against Klebsiella pneumoniae at 100 ug/ml incubated for 24 hrs by agar well diffusion method; assay type: functional; conditions: read-out: DIZ
In short: (§1)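 Bacteria grown in nutrient broth at 37 °C for 24 h, then subcultured at room temperature. Compounds dissolved in DMSO at 5 mg mL⁻¹ and 5–20 µL added to 6 mm wells, giving 25, 50, 75, 100 µg per well. Gentamicin was the positive control and DMSO the negative control. Plates held at 37 °C for 24 h, then inhibition zone diameter (mm) measured. Values are means of three determinations.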

[2] = test system: Bacillus subtilis; experiment: Antibacterial activity against Bacillus subtilis at 50 ug/ml incubated for 24 hrs by agar well diffusion method; assay type: functional; conditions: read-out: DIZ; in short: as §1
[3] = test system: Candida albicans; experiment: Antifungal activity against Candida albicans incubated for 48 to 72 hrs by microdilution method; assay type: functional
In short: (§2)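 Sabouraud agar plates inoculated with fungal suspension at 10⁵ CFU mL⁻¹ plus serially diluted compounds and bavistin reference, both in DMSO. Incubated at 25 °C for 48–72 h. MIC is the lowest concentration completely inhibiting growth. Values are means of three determinations.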

[4] = test system: Escherichia coli; experiment: Antibacterial activity against Escherichia coli incubated for 24 hrs by microdilution method; assay type: functional
[5] = test system: Aspergillus niger; experiment: Antifungal activity against Aspergillus niger incubated for 48 to 72 hrs by microdilution method; assay type: functional; in short: as §2
[6] = test system: Bacillus subtilis; experiment: Antibacterial activity against Bacillus subtilis at 75 ug/ml incubated for 24 hrs by agar well diffusion method; assay type: functional; conditions: read-out: DIZ; in short: as §1
[7] = test system: Klebsiella pneumoniae; experiment: Antibacterial activity against Klebsiella pneumoniae at 25 ug/ml incubated for 24 hrs by agar well diffusion method; assay type: functional; conditions: read-out: DIZ; in short: as §1
[8] = test system: Staphylococcus aureus; experiment: Antibacterial activity against Staphylococcus aureus at 50 ug/ml incubated for 24 hrs by agar well diffusion method; assay type: functional; conditions: read-out: DIZ; in short: as §1
[9] = test system: Staphylococcus aureus; experiment: Antibacterial activity against Staphylococcus aureus incubated for 24 hrs by microdilution method; assay type: functional
[10] = test system: Escherichia coli; experiment: Antibacterial activity against Escherichia coli at 75 ug/ml incubated for 24 hrs by agar well diffusion method; assay type: functional; conditions: read-out: DIZ; in short: as §1
[11] = test system: Staphylococcus aureus; experiment: Antibacterial activity against Staphylococcus aureus at 25 ug/ml incubated for 24 hrs by agar well diffusion method; assay type: functional; conditions: read-out: DIZ; in short: as §1
[12] = test system: Erythrocyte; experiment: Anti-inflammatory activity in human RBC assessed as inhibition of hypotonic solution-induced hemolysis after 10 mins by spectrophotometric method; assay type: functional, cell-based
In short: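 Human blood (heparinized) washed with 0.9% saline, packed cells made into a 40% v/v stock in isotonic phosphate buffer (154 mM NaCl, 10 mM sodium phosphate, pH 7.4). Stock RBC mixed with hypotonic buffer (50 mM NaCl, 10 mM phosphate, pH 7.4) plus sample at 20–100 µg mL⁻¹.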

[13] = test system: Klebsiella pneumoniae; experiment: Antibacterial activity against Klebsiella pneumoniae incubated for 24 hrs by microdilution method; assay type: functional
[14] = test system: Escherichia coli; experiment: Antibacterial activity against Escherichia coli at 100 ug/ml incubated for 24 hrs by agar well diffusion method; assay type: functional; conditions: read-out: DIZ; in short: as §1
[15] = test system: Staphylococcus aureus; experiment: Antibacterial activity against Staphylococcus aureus at 100 ug/ml incubated for 24 hrs by agar well diffusion method; assay type: functional; conditions: read-out: DIZ; in short: as §1
[16] = test system: Fusarium oxysporum; experiment: Antifungal activity against Fusarium oxysporum at 100 ug/ml incubated for 48 hrs by agar well diffusion method; assay type: functional; conditions: read-out: DIZ
In short: (§3)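 Compounds dissolved in DMSO at 5 mg mL⁻¹ and 5–20 µL added to 6 mm wells, giving 25, 50, 75, 100 µg per well. Bavistin was the positive control and DMSO the negative control. Plates incubated at 28 °C for 48 h, then inhibition zone diameter (mm) measured. Values are means of three determinations.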

[17] = test system: Fusarium oxysporum; experiment: Antifungal activity against Fusarium oxysporum at 50 ug/ml incubated for 48 hrs by agar well diffusion method; assay type: functional; conditions: read-out: DIZ; in short: as §3
[18] = test system: Staphylococcus aureus; experiment: Antibacterial activity against Staphylococcus aureus at 75 ug/ml incubated for 24 hrs by agar well diffusion method; assay type: functional; conditions: read-out: DIZ; in short: as §1
[19] = test system: Escherichia coli; experiment: Antibacterial activity against Escherichia coli at 50 ug/ml incubated for 24 hrs by agar well diffusion method; assay type: functional; conditions: read-out: DIZ; in short: as §1
[20] = test system: Aspergillus niger; experiment: Antifungal activity against Aspergillus niger at 75 ug/ml incubated for 48 hrs by agar well diffusion method; assay type: functional; conditions: read-out: DIZ; in short: as §3
[21] = test system: Escherichia coli; experiment: Antibacterial activity against Escherichia coli at 25 ug/ml incubated for 24 hrs by agar well diffusion method; assay type: functional; conditions: read-out: DIZ; in short: as §1
[22] = test system: Fusarium oxysporum; experiment: Antifungal activity against Fusarium oxysporum at 25 ug/ml incubated for 48 hrs by agar well diffusion method; assay type: functional; conditions: read-out: DIZ; in short: as §3
[23] = test system: Aspergillus niger; experiment: Antifungal activity against Aspergillus niger at 50 ug/ml incubated for 48 hrs by agar well diffusion method; assay type: functional; conditions: read-out: DIZ; in short: as §3
[24] = test system: Aspergillus niger; experiment: Antifungal activity against Aspergillus niger at 25 ug/ml incubated for 48 hrs by agar well diffusion method; assay type: functional; conditions: read-out: DIZ; in short: as §3
[25] = test system: Candida albicans; experiment: Antifungal activity against Candida albicans at 25 ug/ml incubated for 48 hrs by agar well diffusion method; assay type: functional; conditions: read-out: DIZ; in short: as §3
[26] = test system: Klebsiella pneumoniae; experiment: Antibacterial activity against Klebsiella pneumoniae at 50 ug/ml incubated for 24 hrs by agar well diffusion method; assay type: functional; conditions: read-out: DIZ; in short: as §1
[27] = test system: Bacillus subtilis; experiment: Antibacterial activity against Bacillus subtilis at 25 ug/ml incubated for 24 hrs by agar well diffusion method; assay type: functional; conditions: read-out: DIZ; in short: as §1
[28] = test system: Candida albicans; experiment: Antifungal activity against Candida albicans at 50 ug/ml incubated for 48 hrs by agar well diffusion method; assay type: functional; conditions: read-out: DIZ; in short: as §3
[29] = test system: Candida albicans; experiment: Antifungal activity against Candida albicans at 100 ug/ml incubated for 48 hrs by agar well diffusion method; assay type: functional; conditions: read-out: DIZ; in short: as §3
[30] = test system: Klebsiella pneumoniae; experiment: Antibacterial activity against Klebsiella pneumoniae at 75 ug/ml incubated for 24 hrs by agar well diffusion method; assay type: functional; conditions: read-out: DIZ; in short: as §1
[31] = test system: Bacillus subtilis; experiment: Antibacterial activity against Bacillus subtilis at 100 ug/ml incubated for 24 hrs by agar well diffusion method; assay type: functional; conditions: read-out: DIZ; in short: as §1
[32] = test system: Staphylococcus aureus; experiment: Induction of cell membrane damage in Staphylococcus aureus assessed as cell content leakage at MIC by spectrophotometric method; assay type: functional, organism-based; conditions: TDE = time-dependent effect
In short: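 Log-phase S. aureus inoculated into 0.1% sterile peptone water, with an untreated control, and held at 37 °C for 0, 30, 60 and 120 min. 1 mL of broth centrifuged and supernatant OD read at 260 nm to measure released DNA. Run in triplicate, repeated three times.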

[33] = test system: Aspergillus niger; experiment: Antifungal activity against Aspergillus niger at 100 ug/ml incubated for 48 hrs by agar well diffusion method; assay type: functional; conditions: read-out: DIZ; in short: as §3
[34] = test system: Fusarium oxysporum; experiment: Antifungal activity against Fusarium oxysporum incubated for 48 to 72 hrs by microdilution method; assay type: functional; in short: as §2
[35] = test system: Bacillus subtilis; experiment: Antibacterial activity against Bacillus subtilis incubated for 24 hrs by microdilution method; assay type: functional
[36] = test system: Candida albicans; experiment: Antifungal activity against Candida albicans at 75 ug/ml incubated for 48 hrs by agar well diffusion method; assay type: functional; conditions: read-out: DIZ; in short: as §3
[37] = test system: Fusarium oxysporum; experiment: Antifungal activity against Fusarium oxysporum at 75 ug/ml incubated for 48 hrs by agar well diffusion method; assay type: functional; conditions: read-out: DIZ; in short: as §3

For `Cl.O=C(Oc1ccc2c(=O)c3ccccc3oc2c1)[C@@H]1CCCN1`, the zone of inhibition at 100 µg/mL [1] was 38 mm, the zone of inhibition at 50 µg/mL [2] was 26 mm and the MIC [3] was 28 µg/mL. It also gave an MIC [4] of 24 µg/mL, an MIC [5] of 27 µg/mL and a zone of inhibition at 75 µg/mL [6] of 32 mm. The zone of inhibition at 25 µg/mL [7] was 18 mm, the zone of inhibition at 50 µg/mL [8] was 27 mm and the MIC [9] was 26 µg/mL. The zone of inhibition at 75 µg/mL [10] was 32 mm, the zone of inhibition at 25 µg/mL [11] was 20 mm and the IC50 [12] was 36 µg/mL. It also gave an MIC [13] of 26 µg/mL, a zone of inhibition at 100 µg/mL [14] of 39 mm and a zone of inhibition at 100 µg/mL [15] of 35 mm. For the same compound, the zone of inhibition at 100 µg/mL [16] was 35 mm, the zone of inhibition at 50 µg/mL [17] was 24 mm and the zone of inhibition at 75 µg/mL [18] was 31 mm. It also gave a zone of inhibition at 50 µg/mL [19] of 25 mm, a zone of inhibition at 75 µg/mL [20] of 30 mm and a zone of inhibition at 25 µg/mL [21] of 20 mm. For the same compound, the zone of inhibition at 25 µg/mL [22] was 20 mm, the zone of inhibition at 50 µg/mL [23] was 24 mm and the zone of inhibition at 25 µg/mL [24] was 17 mm. It also gave a zone of inhibition at 25 µg/mL [25] of 16 mm, a zone of inhibition at 50 µg/mL [26] of 28 mm and a zone of inhibition at 25 µg/mL [27] of 18 mm. The zone of inhibition at 50 µg/mL [28] was 22 mm, the zone of inhibition at 100 µg/mL [29] was 34 mm and the zone of inhibition at 75 µg/mL [30] was 33 mm. The zone of inhibition at 100 µg/mL [31] was 37 mm, the Activity [32] was “Tde” and the zone of inhibition at 100 µg/mL [33] was 33 mm. It also gave an MIC [34] of 28 µg/mL, an MIC [35] of 25 µg/mL and a zone of inhibition at 75 µg/mL [36] of 27 mm. For the same compound, the zone of inhibition at 75 µg/mL [37] was 29 mm.
